Experimental data from ChEMBL document CHEMBL3352338, “Development and biological evaluation of potent and selective c-KIT(D816V) inhibitors” (J Med Chem, 2014).
pIC50: −log10 of the molar value. Calls of active or inactive are those of the source. The calls are words filed in the database; no cut-off is given here.

What was measured:
[1] = target: Mast/stem cell growth factor receptor Kit (Homo sapiens, UniProt P10721, D816V); assay: Inhibition of c-KIT D816V mutant (unknown origin)
[2] = Antiproliferative activity against human HMC-1.2 cells carrying V560G, D816V mutant assessed as cell growth inhibition by MTT assay; assay type: functional, cell-based
Summary of the method: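 Cell viability by MTT assay in imatinib-resistant HMC-1.2 human mast cells (V560G, D816V), 48 h exposure across a range of concentrations.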

[3] = target: T1, Mast/stem cell growth factor receptor Kit (Homo sapiens, UniProt P10721); assay: Inhibition of c-KIT (unknown origin) at 1 uM by KINOMEscanning/auto inhibition assay; values are per cent of control
[4] = target: ALK tyrosine kinase receptor (Homo sapiens) (UniProt Q9UM73); assay: Inhibition of ALK (unknown origin) at 1 uM by KINOMEscanning assay relative to control; values are per cent of control
[5] = target: Hepatocyte growth factor receptor (Homo sapiens) (UniProt P08581); assay: Inhibition of MET (unknown origin) at 1 uM by KINOMEscanning assay relative to control; values are per cent of control
[6] = target: RAC-alpha serine/threonine-protein kinase (Homo sapiens) (UniProt P31749); assay: Inhibition of AKT1 (unknown origin) at 1 uM by KINOMEscanning assay relative to control; values are per cent of control
[7] = target: RAC-beta serine/threonine-protein kinase (Homo sapiens) (UniProt P31751); assay: Inhibition of AKT2 (unknown origin) at 1 uM by KINOMEscanning assay relative to control; values are per cent of control
[8] = target: Serine/threonine-protein kinase B-raf (Homo sapiens) (UniProt P15056); assay: Inhibition of BRAF (unknown origin) at 1 uM by KINOMEscanning assay relative to control; values are per cent of control
[9] = target: Vascular endothelial growth factor receptor 1 (Homo sapiens) (UniProt P17948); assay: Inhibition of FLT1 (unknown origin) at 1 uM by KINOMEscanning assay relative to control; values are per cent of control
[10] = target: Tyrosine-protein kinase JAK1 (Homo sapiens) (UniProt P23458); assay: Inhibition of JAK1 (unknown origin) at 1 uM by KINOMEscanning assay relative to control; values are per cent of control
[11] = target: Dual specificity mitogen-activated protein kinase kinase 1 (Homo sapiens) (UniProt Q02750); assay: Inhibition of MEK1 (unknown origin) at 1 uM by KINOMEscanning assay relative to control; values are per cent of control
[12] = target: Serine/threonine-protein kinase PLK1 (Homo sapiens) (UniProt P53350); assay: Inhibition of PLK1 (unknown origin) at 1 uM by KINOMEscanning assay relative to control; values are per cent of control
[13] = target: BDNF/NT-3 growth factors receptor (Homo sapiens) (UniProt Q16620); assay: Inhibition of TRKB (unknown origin) at 1 uM by KINOMEscanning assay relative to control; values are per cent of control
[14] = target: Aurora kinase B (Homo sapiens) (UniProt Q96GD4); assay: Inhibition of AURKB (unknown origin) at 1 uM by KINOMEscanning assay relative to control; values are per cent of control
[15] = target: Cyclin-dependent kinase 19 (Homo sapiens) (UniProt Q9BWU1); assay: Inhibition of CDK11 (unknown origin) at 1 uM by KINOMEscanning assay relative to control; values are per cent of control
[16] = target: Insulin-like growth factor 1 receptor (Homo sapiens) (UniProt P08069); assay: Inhibition of IGF1R (unknown origin) at 1 uM by KINOMEscanning assay relative to control; values are per cent of control
[17] = target: T1, Mast/stem cell growth factor receptor Kit; assay: Inhibition of c-KIT (unknown origin) at 1 uM by KINOMEscanning assay relative to control; values are per cent of control
[18] = target: Rho-associated protein kinase 1 (Homo sapiens) (UniProt Q13464); assay: Inhibition of ROCK1 (unknown origin) at 1 uM by KINOMEscanning assay relative to control; values are per cent of control
[19] = target: Platelet-derived growth factor receptor alpha (Homo sapiens) (UniProt P16234); assay: Inhibition of PDGFRalpha (unknown origin) at 1 uM by KINOMEscanning assay relative to control; values are per cent of control
[20] = target: 5'-AMP-activated protein kinase catalytic subunit alpha-1 (Homo sapiens) (UniProt Q13131); assay: Inhibition of AMPKalpha 1 (unknown origin) at 1 uM by KINOMEscanning assay relative to control; values are per cent of control
[21] = tested on: Tyrosine-protein kinase ABL1 (Homo sapiens), P00519 [T315I]; assay: Inhibition of ABL T315I mutant (unknown origin) at 1 uM by KINOMEscanning assay relative to control; values are per cent of control
[22] = tested on: Serine/threonine-protein kinase B-raf (Homo sapiens), P15056 [V600E]; assay: Inhibition of BRAF V600E mutant (unknown origin) at 1 uM by KINOMEscanning assay relative to control; values are per cent of control
[23] = tested on: Mast/stem cell growth factor receptor Kit (Homo sapiens), P10721 [D816V]; assay: Inhibition of c-KIT D816V mutant (unknown origin) at 1 uM by KINOMEscanning assay relative to control; values are per cent of control
[24] = target: T1, Mast/stem cell growth factor receptor Kit; conditions: 5 uM
[25] = target: T1, Mast/stem cell growth factor receptor Kit; conditions: 5 uM; remark: listed apart in the source

T1 sequence (P10721 whole entry): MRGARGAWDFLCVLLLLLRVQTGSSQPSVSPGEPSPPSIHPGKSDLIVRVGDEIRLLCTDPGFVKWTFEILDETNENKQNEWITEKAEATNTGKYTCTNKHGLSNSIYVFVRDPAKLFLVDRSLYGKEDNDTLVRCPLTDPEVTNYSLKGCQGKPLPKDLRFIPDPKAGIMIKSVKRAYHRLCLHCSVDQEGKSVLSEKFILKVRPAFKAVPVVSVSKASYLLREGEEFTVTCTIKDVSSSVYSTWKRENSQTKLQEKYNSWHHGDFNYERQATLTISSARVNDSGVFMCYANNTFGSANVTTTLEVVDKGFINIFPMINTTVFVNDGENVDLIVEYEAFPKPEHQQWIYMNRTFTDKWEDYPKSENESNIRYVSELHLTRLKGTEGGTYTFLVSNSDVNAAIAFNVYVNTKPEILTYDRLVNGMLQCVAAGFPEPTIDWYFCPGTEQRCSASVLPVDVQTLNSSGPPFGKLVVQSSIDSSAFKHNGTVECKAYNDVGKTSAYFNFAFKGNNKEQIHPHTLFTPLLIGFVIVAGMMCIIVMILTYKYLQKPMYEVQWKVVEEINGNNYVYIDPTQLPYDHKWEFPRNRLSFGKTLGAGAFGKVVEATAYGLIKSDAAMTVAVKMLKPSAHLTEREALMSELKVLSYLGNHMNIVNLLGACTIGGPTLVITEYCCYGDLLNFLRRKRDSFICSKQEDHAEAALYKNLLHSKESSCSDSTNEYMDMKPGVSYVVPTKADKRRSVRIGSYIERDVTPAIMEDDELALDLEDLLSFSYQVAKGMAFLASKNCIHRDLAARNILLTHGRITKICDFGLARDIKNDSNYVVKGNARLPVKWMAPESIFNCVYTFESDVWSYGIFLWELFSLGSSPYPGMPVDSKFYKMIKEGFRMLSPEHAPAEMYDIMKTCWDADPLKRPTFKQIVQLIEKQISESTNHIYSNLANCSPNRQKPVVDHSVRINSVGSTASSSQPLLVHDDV
Chain of RAC-alpha serine/threonine-protein kinase (Homo sapiens) (P31749 whole entry): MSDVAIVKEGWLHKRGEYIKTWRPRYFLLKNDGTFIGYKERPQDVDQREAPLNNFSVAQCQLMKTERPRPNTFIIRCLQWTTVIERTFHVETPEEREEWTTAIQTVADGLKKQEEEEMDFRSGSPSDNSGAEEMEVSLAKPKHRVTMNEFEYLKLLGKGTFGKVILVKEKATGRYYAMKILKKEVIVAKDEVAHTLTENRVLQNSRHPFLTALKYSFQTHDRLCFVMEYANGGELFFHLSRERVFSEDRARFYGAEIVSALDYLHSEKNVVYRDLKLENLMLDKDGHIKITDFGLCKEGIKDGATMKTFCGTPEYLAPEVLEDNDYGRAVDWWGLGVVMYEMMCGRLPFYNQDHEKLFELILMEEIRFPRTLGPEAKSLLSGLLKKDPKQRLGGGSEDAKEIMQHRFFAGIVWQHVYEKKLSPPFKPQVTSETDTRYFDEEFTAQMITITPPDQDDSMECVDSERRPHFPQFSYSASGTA
Chain of Serine/threonine-protein kinase B-raf (Homo sapiens), P15056 [V600E] (P15056 whole entry V600E): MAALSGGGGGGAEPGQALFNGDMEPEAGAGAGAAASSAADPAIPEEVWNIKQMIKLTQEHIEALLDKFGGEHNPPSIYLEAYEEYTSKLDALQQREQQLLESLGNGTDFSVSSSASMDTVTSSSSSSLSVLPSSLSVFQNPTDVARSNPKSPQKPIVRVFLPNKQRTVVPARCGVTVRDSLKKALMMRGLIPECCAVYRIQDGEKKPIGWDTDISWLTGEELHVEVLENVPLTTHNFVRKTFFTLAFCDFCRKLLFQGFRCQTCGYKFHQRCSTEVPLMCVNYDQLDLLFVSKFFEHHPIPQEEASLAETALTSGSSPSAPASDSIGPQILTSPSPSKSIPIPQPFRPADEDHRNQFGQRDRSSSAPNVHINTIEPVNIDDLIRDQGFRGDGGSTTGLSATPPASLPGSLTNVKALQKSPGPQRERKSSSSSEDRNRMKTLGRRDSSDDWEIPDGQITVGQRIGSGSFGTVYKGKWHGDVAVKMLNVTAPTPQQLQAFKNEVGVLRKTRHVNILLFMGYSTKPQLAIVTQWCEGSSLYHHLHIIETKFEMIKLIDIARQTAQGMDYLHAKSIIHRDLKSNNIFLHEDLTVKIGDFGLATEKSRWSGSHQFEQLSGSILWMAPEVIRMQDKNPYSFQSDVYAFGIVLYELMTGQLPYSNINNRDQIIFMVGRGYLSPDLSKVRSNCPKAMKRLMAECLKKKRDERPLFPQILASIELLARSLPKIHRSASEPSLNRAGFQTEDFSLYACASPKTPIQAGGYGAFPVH
Chain of Serine/threonine-protein kinase PLK1 (Homo sapiens) (P53350 whole entry): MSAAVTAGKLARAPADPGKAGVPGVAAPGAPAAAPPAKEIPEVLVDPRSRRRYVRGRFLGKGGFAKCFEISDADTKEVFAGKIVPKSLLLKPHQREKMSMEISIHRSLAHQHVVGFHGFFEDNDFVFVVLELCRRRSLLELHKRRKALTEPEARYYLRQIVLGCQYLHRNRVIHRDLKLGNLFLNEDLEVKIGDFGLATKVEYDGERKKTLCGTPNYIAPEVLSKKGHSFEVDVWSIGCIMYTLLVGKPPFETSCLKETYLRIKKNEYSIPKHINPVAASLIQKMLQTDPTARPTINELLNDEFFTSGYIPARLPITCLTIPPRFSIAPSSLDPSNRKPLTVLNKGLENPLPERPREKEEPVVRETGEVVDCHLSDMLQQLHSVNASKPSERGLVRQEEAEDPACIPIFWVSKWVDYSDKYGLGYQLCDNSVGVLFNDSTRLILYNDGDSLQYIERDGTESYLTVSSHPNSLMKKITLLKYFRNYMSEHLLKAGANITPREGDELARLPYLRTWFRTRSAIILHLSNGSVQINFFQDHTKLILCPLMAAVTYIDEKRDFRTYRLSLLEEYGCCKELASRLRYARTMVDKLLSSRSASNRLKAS
Chain of Mast/stem cell growth factor receptor Kit (Homo sapiens, UniProt P10721, D816V) (P10721 26-976 D816V limits assumed): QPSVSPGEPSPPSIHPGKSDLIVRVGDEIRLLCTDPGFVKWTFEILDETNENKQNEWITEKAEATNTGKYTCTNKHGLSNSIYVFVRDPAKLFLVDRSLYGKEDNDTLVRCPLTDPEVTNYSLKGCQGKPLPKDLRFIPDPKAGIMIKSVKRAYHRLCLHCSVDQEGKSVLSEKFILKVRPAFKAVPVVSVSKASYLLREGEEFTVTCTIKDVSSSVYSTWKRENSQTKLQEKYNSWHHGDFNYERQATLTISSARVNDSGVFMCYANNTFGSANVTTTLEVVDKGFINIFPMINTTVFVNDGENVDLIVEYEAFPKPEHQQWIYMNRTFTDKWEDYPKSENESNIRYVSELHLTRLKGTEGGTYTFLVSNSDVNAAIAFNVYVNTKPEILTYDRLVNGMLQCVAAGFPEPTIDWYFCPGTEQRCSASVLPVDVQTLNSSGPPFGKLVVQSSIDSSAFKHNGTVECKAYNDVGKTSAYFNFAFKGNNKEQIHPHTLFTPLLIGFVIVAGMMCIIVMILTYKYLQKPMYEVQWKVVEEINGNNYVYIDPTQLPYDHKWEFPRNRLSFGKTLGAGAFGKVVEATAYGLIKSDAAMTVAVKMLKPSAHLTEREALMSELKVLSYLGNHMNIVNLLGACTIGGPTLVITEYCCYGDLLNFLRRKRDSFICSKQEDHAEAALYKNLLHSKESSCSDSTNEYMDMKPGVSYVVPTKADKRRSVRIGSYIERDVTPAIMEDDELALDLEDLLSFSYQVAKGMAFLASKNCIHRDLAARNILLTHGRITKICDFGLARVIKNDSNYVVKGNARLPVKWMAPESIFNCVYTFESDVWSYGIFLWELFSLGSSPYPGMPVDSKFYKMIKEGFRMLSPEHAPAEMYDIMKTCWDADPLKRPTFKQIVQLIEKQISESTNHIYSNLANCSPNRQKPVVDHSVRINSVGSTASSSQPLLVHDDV
Chain of Tyrosine-protein kinase JAK1 (Homo sapiens) (P23458 whole entry): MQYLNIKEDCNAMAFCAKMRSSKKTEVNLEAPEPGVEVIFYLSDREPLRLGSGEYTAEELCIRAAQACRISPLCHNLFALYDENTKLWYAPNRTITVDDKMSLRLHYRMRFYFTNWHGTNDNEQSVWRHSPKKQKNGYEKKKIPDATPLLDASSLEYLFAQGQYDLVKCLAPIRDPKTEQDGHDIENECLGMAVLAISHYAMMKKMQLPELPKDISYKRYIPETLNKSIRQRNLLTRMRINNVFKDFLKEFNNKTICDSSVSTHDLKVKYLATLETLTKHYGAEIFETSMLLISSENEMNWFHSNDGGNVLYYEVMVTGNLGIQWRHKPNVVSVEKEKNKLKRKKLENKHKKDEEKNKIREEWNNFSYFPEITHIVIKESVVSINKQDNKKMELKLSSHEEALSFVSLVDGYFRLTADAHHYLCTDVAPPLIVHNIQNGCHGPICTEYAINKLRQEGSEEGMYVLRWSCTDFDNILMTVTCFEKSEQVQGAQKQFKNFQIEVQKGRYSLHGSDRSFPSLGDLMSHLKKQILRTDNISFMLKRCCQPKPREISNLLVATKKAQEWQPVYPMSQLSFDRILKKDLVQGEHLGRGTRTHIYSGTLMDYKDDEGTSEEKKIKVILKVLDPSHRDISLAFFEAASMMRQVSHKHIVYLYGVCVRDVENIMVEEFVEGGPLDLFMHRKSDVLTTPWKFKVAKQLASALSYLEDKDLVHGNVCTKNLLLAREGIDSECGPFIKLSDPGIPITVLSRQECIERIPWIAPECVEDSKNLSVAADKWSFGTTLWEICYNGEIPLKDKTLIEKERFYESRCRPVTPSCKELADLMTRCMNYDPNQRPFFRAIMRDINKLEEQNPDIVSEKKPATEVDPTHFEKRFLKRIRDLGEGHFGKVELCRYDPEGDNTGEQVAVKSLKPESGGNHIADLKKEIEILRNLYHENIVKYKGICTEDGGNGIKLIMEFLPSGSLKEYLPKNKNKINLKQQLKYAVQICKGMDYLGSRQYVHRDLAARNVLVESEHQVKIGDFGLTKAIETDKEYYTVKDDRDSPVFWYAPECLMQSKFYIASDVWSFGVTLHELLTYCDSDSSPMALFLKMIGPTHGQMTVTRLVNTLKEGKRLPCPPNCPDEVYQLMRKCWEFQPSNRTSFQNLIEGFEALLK
Chain of Serine/threonine-protein kinase B-raf (Homo sapiens) (P15056 whole entry): as the sequence (P15056 whole entry V600E) above, with E600V counted along it
Chain of Mast/stem cell growth factor receptor Kit (Homo sapiens), P10721 [D816V] (P10721 whole entry D816V): as the sequence (P10721 whole entry) above, with D816V counted along it

| SMILES | pIC50 [1] | residual activity [3] | residual activity [4] | residual activity [5] | residual activity [6] | residual activity [7] | residual activity [8] | residual activity [9] | residual activity [10] | residual activity [11] | residual activity [12] | residual activity [13] | residual activity [14] | residual activity [15] | residual activity [16] | residual activity [17] | residual activity [18] | residual activity [19] | residual activity [20] | pIC50 [2] | also measured |
| --- | --- | --- | --- | --- | --- | --- | --- | --- | --- | --- | --- | --- | --- | --- | --- | --- | --- | --- | --- | --- | --- |
| COc1ccc(-c2c[nH]c3ncc(-c4cc(OC)c(OC)c(OC)c4)cc23)cc1OC | 8.06 | 42% | 40% | 54% | 98% | 100% | 78% | 75% | 92% | 78% | 99% | 45% | 92% | 90% | 91% | 19% | 66% | 59% | 95% | 6.04 | inhibition [24]: Active; inhibition [25]: Active; residual activity [21]: 48%; residual activity [22]: 82%; residual activity [23]: 0% |
| COc1cc(-c2c[nH]c3ncc(-c4cccc(N)c4)cc23)cc(OC)c1OC | 7.01 | 53% | 33% | 35% | 87% | 100% | 28% | 36% | 71% | 85% | 100% | 68% | 31% | 96% | 100% | 9.8% | 94% | 65% | 90% | 6.09 | inhibition [24]: Active; inhibition [25]: Active; residual activity [21]: 47%; residual activity [22]: 34%; residual activity [23]: 2.1% |

More lines, main results first:

| pIC50 [1] | residual activity [3] | residual activity [4] | residual activity [5] | residual activity [6] | residual activity [7] | residual activity [8] | residual activity [9] | residual activity [10] | residual activity [11] | residual activity [12] | residual activity [13] | residual activity [14] | residual activity [15] | residual activity [16] | residual activity [17] | residual activity [18] | residual activity [19] | residual activity [20] | SMILES | pIC50 [2] | also measured |
| --- | --- | --- | --- | --- | --- | --- | --- | --- | --- | --- | --- | --- | --- | --- | --- | --- | --- | --- | --- | --- | --- |
| 8.07 | 76% | 76% | 54% | 100% | 97% | 78% | 56% | 100% | 59% | 84% | 17% | 44% | 100% | 96% | 51% | 16% | 36% | 84% | COc1ccc(-c2c[nH]c3ncc(-c4ccc(C(=O)N5CCOCC5)c(N)c4)cc23)cc1OC | 5.70 | residual activity [21]: 17%; residual activity [22]: 66%; residual activity [23]: 1.4% |
| 8.68 | 48% | 43% | 34% | 100% | 100% | 81% | 81% | 100% | 74% | 98% | 36% | 82% | 3.8% | 100% | 0.8% | 33% | 16% | 100% | COc1ccc(-c2cnc3[nH]cc(-c4ccc(OC)c(OC)c4)c3c2)cc1OC | 6.12 | inhibition [24]: Active; inhibition [25]: Active; residual activity [21]: 51%; residual activity [22]: 88%; residual activity [23]: 0% |
| 7.59 | 65% | 51% | 47% | 92% | 100% | 83% | 43% | 93% | 76% | 84% | 16% | 85% | 79% | 79% | 37% | 16% | 21% | 98% | COc1ccc(-c2cnc3[nH]cc(-c4ccc(OC)c(OC)c4)c3c2)cc1N | 6.06 | inhibition [24]: Active; inhibition [25]: Active; residual activity [21]: 54%; residual activity [22]: 78%; residual activity [23]: 0% |
